Measurements: publication PMC8360185 (Chembiochem, 2021)

System: FKBP12-NLuc or FKBP51-NLuc
Type: cell-based, human
Details: 1 µM Elacridar, 20 nM tracer 2b or 200 nM tracer 2c
Procedure, shortened: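 HEK293T cells expressing C-terminal FKBP-NanoLuc fusions were resuspended in Opti-MEM at 4.6×105 (transient) or 1.81×10^6 cells/mL (stable). Tracer was added from an eightfold stock, and test compound in DMSO was 1:2 serially diluted. Plates were incubated 2 h at 37 °C, then 15 min at RT. NanoGlo substrate (1:664) and extracellular NanoLuc inhibitor (1:2000) were added, with donor read at 450 nm and acceptor at 660 nm after 3 min.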

## COc1ccc(CC[C@@H](OC(=O)[C@@H]2CCCCN2C(=O)[C@H](c2cc(OC)c(OC)c(OC)c2)C2CCCCC2)c2cccc(OCCN3CCOCC3)c2)cc1OC [SAFit2]
  effect of Elacridar on NanoBRET activity: did not affect

## C=CC[C@@H]1/C=C(\C)C[C@H](C)C[C@H](OC)[C@H]2O[C@@](O)(C(=O)C(=O)N3CCCC[C@H]3C(=O)O[C@H](/C(C)=C/[C@@H]3CC[C@@H](O)[C@H](OC)C3)[C@H](C)[C@@H](O)CC1=O)[C@H](C)C[C@@H]2OC [FK506]
  effect of Elacridar on NanoBRET activity: did not affect
